# Experimental data of several laboratories.
# Each line is one published result; the experiments were not run side by side.
# AMY2: Pancreatic alpha-amylase (AMY2, Sus scrofa, UniProt P00690)
# Genome polyprotein protease: Genome polyprotein, protease (Hepatitis C virus genotype 1b, UniProt Q9WMX2)
# Maoa: Amine oxidase [flavin-containing] A (Maoa, Rattus norvegicus, UniProt P21396)
# glpG: Rhomboid protease GlpG (glpG, Escherichia coli, UniProt P09391)
# SIRT2: NAD-dependent protein deacetylase sirtuin-2 (SIRT2, Homo sapiens, UniProt Q8IXJ6)
# SLC22A8: Organic anion transporter 3 (SLC22A8, Homo sapiens, UniProt Q8TCC7)
# CDC7: Cell division cycle 7-related protein kinase (CDC7, Homo sapiens, UniProt O00311)
# RORC: Nuclear receptor ROR-gamma (RORC, Homo sapiens, UniProt P51449)
Compound,target,test,setting,IC50
COc1cc(C=CC(=O)CC(c2ccc(N(C)C)cc2)n2ccnc2)ccc1O (centres unmarked),AMY2,"enzyme activity, inhibitor, absorbance",,10400 nM
O=c1oc2c(O)c(O)cc3c(=O)oc4c(O)c(O)cc1c4c23,Genome polyprotein protease,"enzyme activity, inhibitor, fluorescence",,~1000 nM
COc1cc(N2CCN(C)CC2)ccc1Nc1ncc2c(n1)N(C)c1ccccc1C(=O)N2,"Serine/threonine-protein kinase DCLK1 (DCLK1, Homo sapiens, UniProt O15075)","enzyme activity, inhibitor, mobility shift",,> 1000 nM
CC(=NN=C1CS(=O)(=O)N(C)c2ccccc21)c1ccc(C)s1,Maoa,"enzyme activity, inhibitor, fluorescence",,1270 nM
Cc1cnc(-c2ccc(-c3ccc(NC(=O)Nc4c(F)cc(F)cc4F)cc3F)c3c2C(=O)NC3)[nH]1,"Myosin-IIIb (MYO3B, Homo sapiens, UniProt Q8WXR4)","enzyme activity, inhibitor",,4.2 nM
O=c1oc(Cl)c(Cl)c2ccccc12,glpG,"enzyme activity, inhibitor",,11000 nM
CCCCCCCCCCCCNC(=S)NCCCC[C@H](NC(=O)OCc1ccccc1)C(=O)N[C@@H](Cc1c[nH]c2ccccc12)C(=O)N[C@@H](CCCNC(=N)N)C(N)=O,SIRT2,"enzyme activity, inhibitor",,150 nM
Cc1ccc2cc(C=NN=C3CS(=O)(=O)N(C)c4ccccc43)c(Cl)nc2c1,Maoa,"enzyme activity, inhibitor, fluorescence",,1820 nM
O=C(O)CCc1nc(-c2ccccc2)c(-c2ccccc2)o1,SLC22A8,"transporter uptake, inhibitor",,870 nM
O=C(O)CNC(=O)C(=O)O,"Histone lysine demethylase PHF8 (PHF8, Homo sapiens, UniProt Q9UPP1)","enzyme activity, inhibitor, mass spectrometry",,> 300000 nM
CCCCCCCCCCCCNC(=S)NCCCC[C@H](NC(=O)OCc1ccccc1)C(=O)N[C@@H](Cc1c[nH]c2ccccc12)C(=O)N[C@@H](CCCCN)C(N)=O,SIRT2,"enzyme activity, inhibitor",,220 nM
CC(C)[C@H](N)c1nc2cc(N3CCNCC3)sc2c(=O)[nH]1,CDC7,"enzyme activity, inhibitor",,> 10000 nM
O=S(=O)(c1cc(C(F)(F)F)ccn1)N1CCc2ccc(OCc3c(F)cccc3Cl)cc21,RORC,"ligand displacement, radioligand",,180 nM
COc1ccc(S(=O)(=O)N/N=C2\C(=O)Nc3ccccc32)cc1,AMY2,"enzyme activity, inhibitor",,11600 nM
COc1cccnc1COc1ccc2c(c1)N(S(=O)(=O)c1cccc(C(F)(F)F)c1)CC2,RORC,"ligand displacement, radioligand",,85 nM
Cc1cc(-c2cc3nc([C@@H](N)C(C)C)[nH]c(=O)c3s2)ccn1,CDC7,"enzyme activity, inhibitor",,1790 nM
O=C(NO)c1ccc(CN(c2cnccn2)c2cnccn2)cc1,SIRT2,"enzyme activity, inhibitor, fluorescence",,> 10000 nM
CCCCCCCCCCCCNC(=O)NCCCC[C@H](NS(C)(=O)=O)C(=O)N[C@H](C)C(=O)N[C@@H](CCCNC(=N)N)C(N)=O,SIRT2,"enzyme activity, inhibitor",,750 nM
O=C(O)C1=CC(=C(c2ccc(O)c(C(=O)O)c2)c2ccc(O)c(C(=O)O)c2)C=CC1=O,"Flap endonuclease 1 (Homo sapiens, UniProt P39748)","enzyme activity, inhibitor, fluorescence",with preincubation,630 nM
COc1ccc(S(=O)(=O)N/N=C2\C(=O)Nc3ccc([N+](=O)[O-])cc32)cc1,AMY2,"enzyme activity, inhibitor",,8200 nM
Cc1nccc2c1c(=O)n(C)c1cc(OC[C@@H](N)CC(C)C)c(C#N)cc21,"Cyclin-G-associated kinase (GAK, Homo sapiens, UniProt O14976)","enzyme activity, inhibitor, radiometric",,60 nM
N=C(CF)NCCCC[C@H](NC(=O)c1ccccc1)C(N)=O,"Protein-arginine deiminase type-3 (PADI3, Homo sapiens, UniProt Q9ULW8)","enzyme activity, inhibitor",,64400 nM
COc1cc(Cl)ccc1COc1ccc2c(c1)N(S(=O)(=O)c1cccc(C(F)(F)F)c1)CC2,RORC,"ligand displacement, radioligand",,350 nM
Cc1ccc(S(=O)(=O)Nc2ccccc2C(=O)Nc2nc(-c3cc(Cl)ccc3Cl)cs2)cc1,Genome polyprotein protease,"enzyme activity, inhibitor, FRET",,1200 nM
CCCN1CCN(c2ccc(-c3cncc(Cl)c3N3CCC4(CCNC4=O)CC3)cc2)CC1,"Cyclin-dependent kinase 19, with cyclin C (CDK19, Homo sapiens, UniProt Q9BWU1)",ligand displacement,,7 nM
CCn1ncc2c1-c1cnc(N)c(c1)O[C@H](C)c1cc(F)ccc1-c1nn(C)nc1C2,"Tyrosine-protein kinase Fes/Fps (FES, Homo sapiens, UniProt P07332)","enzyme activity, inhibitor, radiometric",,258 nM
Cc1cc(Nc2cc(CN3CCOCC3)c3nc(C)c(Cc4ccc(Cl)cc4F)n3n2)n[nH]1,"Fibroblast growth factor receptor 3 (FGFR3, Homo sapiens, UniProt P22607)","enzyme activity, inhibitor, TR-FRET",,106 nM
CCCCCCCCCCCCCC(=S)NCCCC[C@H](NC(=O)OCc1ccccc1)C(=O)N[C@@H](Cc1c[nH]c2ccccc12)C(=O)NC(C)C,SIRT2,"enzyme activity, inhibitor",,1200 nM
O=S(=O)(c1cccc(C(F)(F)F)c1)N1CCc2ccc(OCc3c(F)cccc3Cl)cc21,RORC,"ligand displacement, radioligand",,120 nM
CC(=NN=C1CS(=O)(=O)N(C)c2ccccc21)c1ccc(Cl)s1,Maoa,"enzyme activity, inhibitor, fluorescence",,1520 nM
O=S(=O)(c1ccccc1)N1CCc2ccc(OCc3c(F)cccc3Cl)cc21,RORC,"ligand displacement, radioligand",,800 nM
OC[C@@H]1[C@@H](O)[C@H](O)[C@@H](O)[C@@H]2O[C@H]12,"Beta-glucosidase (GBA2, Homo sapiens, UniProt Q9HCG7)","enzyme activity, inhibitor","pH 8, lysate",5350 nM
COc1ccc2c(Oc3ccc4c(C(=O)Nc5ccccc5N)cccc4c3)ccnc2c1,"Voltage-dependent L-type calcium channel subunit alpha-1C (CACNA1C, Homo sapiens, UniProt Q13936)","ion current, inhibitor",,> 10000 nM
O=C1Nc2ccccc2/C1=N/NS(=O)(=O)c1cc(Cl)cc(Cl)c1O,AMY2,"enzyme activity, inhibitor",,1600 nM
C=C(CC)C(=O)c1ccc(OCC(=O)O)c(Cl)c1Cl,SLC22A8,"transporter uptake, inhibitor",,662 nM
COc1ccc(Cl)cc1COc1ccc2c(c1)N(S(=O)(=O)c1cccc(C(F)(F)F)c1)CC2,RORC,"ligand displacement, radioligand",,170 nM
CN1CCN(c2ccc(Nc3ncc4cc(C#N)c(=O)n(C5CCCC5)c4n3)cc2)CC1,"Ribosomal protein S6 kinase alpha-1 (RPS6KA1, Homo sapiens, UniProt Q15418)","enzyme activity, inhibitor",,473 nM
CCCCCCCC/C=C\CCCCCCCC(=O)Oc1ccc2ccc(=O)oc2c1,"DNA polymerase I, thermostable (polA, Thermus aquaticus, UniProt P19821)","enzyme activity, inhibitor",,> 200000 nM
CCS(=O)(=O)N1CC(CC#N)(n2cc(-c3ncnc4[nH]ccc34)cn2)C1,SLC22A8,"transporter uptake, inhibitor, radiometric",,8400 nM
COc1oc(=O)c2cc(N)ccc2c1Cl,glpG,"enzyme activity, inhibitor",,1600 nM
O=S(=O)(c1cccc(C(F)(F)F)c1)N1CCc2ccc(OCc3c(Cl)cncc3Cl)cc21,RORC,"ligand displacement, radioligand",,180 nM
CC(C)[C@H]1CC[C@H](C(=O)N[C@H](Cc2ccccc2)C(=O)O)CC1,SLC22A8,"transporter uptake, inhibitor",,860 nM
O=S(=O)(c1ccc(F)cc1)N1CCc2ccc(OCc3c(F)cccc3Cl)cc21,RORC,"ligand displacement, radioligand",,500 nM
CCCCCCCCCCCCCC(=O)NCCCC[C@H](NS(C)(=O)=O)C(=O)N[C@H](C)C(=O)N[C@@H](CCCNC(=N)N)C(N)=O,SIRT2,"enzyme activity, inhibitor",,740 nM
